Source: PubChem BioAssay
The list is not random: actives were taken first. Their share in the collection is about 4.9%.
NF-kB neuron act: activators of NF-kB expression in neurons, primary screen, cell-based, HTS; human neuronal cells, NF-kB reporter expression; active compounds read high; fold change at 12.5 µM; 190,000 tested, 1.6% active; AID 1239, 2008; in the data active = fold change above about 3.3
STAT1 inh: STAT1 signaling inhibitors, primary screen, cell-based, HTS, luciferase reporter; NIH 3T3 STAT1-luciferase reporter, IFN-gamma, luminescence; inhibition, % at 5.5 µM; 200,000 tested, 0.35% active;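 active = inhibition above a set limit, the mean inhibition across all tested compounds plus 3 SD, cut at about 34% in these data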;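 also: 0% = IFN-gamma with DMSO and 100% = IFN-gamma with 300 µM nifuroxazide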
STAT3 act: IL-6 driven STAT3 reporter potentiators, primary screen, U3A cells, luciferase, luminescence, MLSCN library; activation (% of control), % at 5.6 µM; 190,000 tested, 0.91% active; AID 871, 2007; IL-6 STAT3-luciferase reporter; 100% = signal with IL-6 EC80 alone;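 active = activation above the screen-wide mean of compound activation plus 3 SD, cut at about 130% in these data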;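 also: 0% = background luminescence of wells with medium and substrate only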
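Detection: reporter luminescence signal / Assay system: STAT1-lacking human U3A cells, STAT3 luciferase reporter / Incubation: compound pre-incubation 1 h before IL-6, then 6 h stimulation at 37 °C / Control set: IL-6-only high control / Read-out: % activation relative to IL-6 control / Probe or stimulus: Interleukin-6, 33 ng/mL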
STAT1 act: STAT1 signaling activators, primary screen, cell-based, HTS, luciferase reporter; NIH 3T3 STAT1-luciferase reporter, IFN-gamma, luminescence; 100% = IFN-gamma alone, no compound; activation (% of control), % at 5.5 µM; 200,000 tested, 2.6% active; AID 932, 2007;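 active = activation above the screen-wide mean activation plus 3 SD, cut at about 130% in these data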;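 also: raw ratio to IFN-gamma control signal so 100% means no change and 0% no light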
APP 5'UTR act: activators of APP 5'UTR luciferase reporter, primary screen, SH-SY5Y cells | AID 1276, 2008 | 190,000 tested, 1% active | SH-SY5Y APP 5'UTR luciferase reporter, luminescence; zero percent = DMSO vehicle wells | activation, % at 2 µM;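 active = activation above a set limit, based on mean plus 3 SD of controls, cut at about 140% in these data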
STAT3 inh-1: IL-6 driven STAT3 reporter inhibitors, primary screen, U3A cells, luciferase, luminescence, MLSCN library. IL-6 STAT3-luciferase reporter; host cell line lacks STAT1. inhibition, % at 5.5 µM. 190,000 tested, 0.89% active;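 active = inhibition above the mean inhibition across all screened compounds plus 3 SD, cut at about 44% in these data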;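 also: 0% = DMSO only wells and 100% = 100 µM nifuroxazide control wells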
STAT3 inh-2: STAT3 reporter inhibitors, retest of hits, confirmation, U3A cells, luciferase, luminescence | shares compounds with STAT3 inh-1 | IL-6 STAT3 luciferase reporter; cell line lacks STAT1 | inhibition, % at 5.7 µM | AID 1265, 2008 | 1,200 tested, 45% active;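 active = inhibition above the hit cutoff computed for the primary STAT3 screen, cut at about 44% in these data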;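 also: 0% = IL-6 plus DMSO and 100% = IL-6 plus nifuroxazide control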
NFkB inh 2: NF-kB reporter inhibitors in human cells, confirmation, counter-screen for STAT3 inhibitor project, cell-based, HEK293T, luciferase, TNF-alpha stimulus; TNF-alpha induced; shares compounds with STAT3 inh-1; inhibition, % at 5.7 µM; 1,200 tested, 36% active;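 active = inhibition above the mean of solvent-only control wells plus 3 SD, cutoff set per campaign, cut at about 13% in these data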;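 also: 0% = TNF-alpha with DMSO and 100% = TNF-alpha with MG high control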
STAT1 inh STAT3c: STAT1 reporter inhibitors, IFN-gamma induced, confirmation, counter-screen for STAT3 inhibitor project, cell-based, NIH 3T3, luciferase luminescence; shares compounds with STAT3 inh-1; AID 1317, 2008; NIH 3T3 STAT1-luciferase reporter; 1,200 tested, 27% active; inhibition, % at 5.7 µM;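 active = inhibition above the mean plus 3 SD of solvent-only control wells, limit set per screening run, cut at about 16% in these data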;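 also: 0% = DMSO with IFN-gamma and 100% = nifuroxazide control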
Numbers without * were called inactive; nt = no result shown.

SMILES | NF-kB neuron act | STAT1 inh | STAT3 act | STAT1 act | APP 5'UTR act | STAT3 inh-1 | STAT3 inh-2 | NFkB inh 2 | STAT1 inh STAT3c
O=C(C1CCC(CNc2nc(=S)[nH]c3ccccc23)CC1)N1CCN(c2ccccn2)CC1 (stereo not drawn) | 0.9 | 10 | 58 | 91 | -1 | 50* | 52* | 8 | 35*
Cn1c(-c2ccccc2)cnc1SCC(=O)N1CCCCC1 | 1.9 | 22 | 47 | 80 | 108 | 66* | 41 | 0 | -46
Cc1nnc(NC(=O)c2sc3ccccc3c2Cl)s1 | 3.3* | 24 | 45 | 78 | 65 | 66* | 45* | 13* | 19*
Cc1cc(N2CCCCC2)nc(NCc2ccccc2)n1 | 0.83 | 23 | 69 | 79 | -6 | 46* | 25 | -9 | 21*
CC(C)CCN1CCN(CC(c2ccccc2)c2ccccc2)CC1CCO (stereo not drawn) | 1.1 | -3 | 99 | 101 | 5 | 4 | nt | nt | nt
Cc1ccc(S(=O)(=O)NCCC(=O)Nc2ccc(Cl)c(Cl)c2)cc1 | 0.92 | 7 | 95 | 94 | 3 | 8 | nt | nt | nt
COC(=O)Cc1[nH]n(-c2nc3ccccc3s2)c(=O)c1C(C)=Nc1ccc(C)cc1 | 1.1 | 21 | 16 | 80 | 47 | 100* | 68* | 64* | -10
COc1ccc(C2(CNC(=O)c3ccc(OC)c([N+](=O)[O-])c3)CCCCC2)cc1OC | 0.82 | 10 | 99 | 91 | -1 | -1 | nt | nt | nt
CCC(=O)N1CCN(c2ccc(NC(=O)c3ccccc3)cc2)CC1 | 1.2 | -6 | 102 | 104 | 15 | 2 | nt | nt | nt
Cc1nc(NCCc2ccc(S(N)(=O)=O)cc2)c2c(C)c(C)sc2n1 | 0.96 | 21 | 57 | 81 | 6 | 54* | 48* | 12 | 30*
Cc1cccc(C)c1NC(=O)N1CCN(c2nc3ccccc3s2)CC1 | 1.5 | 4 | 55 | 97 | -5 | 56* | 57* | 8 | 4
NC(=O)C1CCN(c2ccc(S(=O)(=O)N3CCC(Cc4ccccc4)CC3)cn2)CC1 | 0.89 | 20 | 48 | 81 | -5 | 64* | 55* | 9 | 8
COc1ccc(CNC(=O)C2CC(c3ccc(OC)cc3)=NO2)cc1 (stereo not drawn) | 1.2 | 0 | 93 | 100 | 1 | 12 | nt | nt | nt
CCOc1ccc(N/C=C/C(=O)c2ccccc2)c([N+](=O)[O-])c1 | 1 | 14 | 28 | 87 | 157* | 85* | 59* | 45* | -30
COc1ccc(-c2nc(NC(=O)c3[nH]c(C)c(C(C)=O)c3C)sc2C)cc1 | 0.78 | 12 | 107 | 87 | 29 | 1 | nt | nt | nt
COc1ccc(C(=O)/C=C(\C)Nc2ccc3c(c2)OCO3)cc1 | 2.7 | -12 | 104 | 111 | 46 | 7 | nt | nt | nt
CN(C)c1nc(OCCOC(=O)COc2ccc(Cl)cc2Cl)nc(N(C)C)n1 | 0.99 | -9 | 107 | 110 | -6 | -4 | nt | nt | nt
CC(=O)N1CCN(c2ccc(NCc3ccc(C)s3)cc2)CC1 | 1.1 | -4 | 95 | 104 | nt | 14 | nt | nt | nt
OC1(c2ccc(OC(F)F)cc2)CSC(=Nc2cccnc2)N1C1CC1 (stereo not drawn) | 0.96 | 15 | 60 | 87 | -3 | 53* | 40 | 3 | 10
COc1ccc(C)cc1NC(=O)C(NCC1CCCO1)c1ccccc1 (stereo not drawn) | 0.98 | 8 | 97 | 95 | -17 | 1 | nt | nt | nt
CC(C)Cn1c(N)c(C(=O)COC(=O)CC23CC4CC(CC(C4)C2)C3)c(=O)n(C)c1=O | 0.64 | 23 | 41 | 79 | -10 | 70* | 73* | 24* | 24*
COCCCNC(=O)C1CCC(CNS(=O)(=O)c2ccc(Cl)cc2)CC1 (stereo not drawn) | 1.1 | -1 | 100 | 99 | -2 | 2 | nt | nt | nt
CC1CCCN(C(=O)c2ccc(S(=O)(=O)N3CCC(c4nc5ccccc5s4)CC3)cc2)C1 (stereo not drawn) | nt | -4 | 57 | 106 | 0 | 53* | 50* | 14* | 18*
Brc1ccc(-c2nc(-c3ccccn3)no2)o1 | 2.7 | 36* | 41 | 67 | 92 | 75* | 33 | -4 | -48
CCC(=O)c1ccc(OCc2ccc(C(=O)c3ccccc3)cc2)cc1 | 0.87 | 27 | 62 | 73 | -2 | 50* | 43 | 8 | 19*
SMILES | NF-kB neuron act | STAT1 inh | STAT3 act | STAT1 act | APP 5'UTR act | STAT3 inh-1 | STAT3 inh-2 | NFkB inh 2 | STAT1 inh STAT3c
CN1/C(=C\C(=O)C[n+]2ccc3ccccc3c2)C(C)(C)c2ccccc21 | 0.79 | 6 | 41 | 95 | 20 | 73* | 74* | 1 | 3
Cc1ccc(C)n1-c1ccc(C(=O)NN)cc1 | 1.1 | -3 | 105 | 103 | 22 | -6 | nt | nt | nt
O=c1c(Cl)c(Cl)cnn1Cc1ccccc1Cl | 1.4 | 6 | 63 | 94 | -92 | 48* | 55* | 27* | 20*
O=C(CCc1nnc(CCCCc2ccccc2)o1)NCCCc1cccnc1 | 1 | 11 | 93 | 90 | -8 | 10 | nt | nt | nt
CNc1nc(-c2ccc3c(c2)CCN3C(=O)CC(C)(C)C)c(C)s1 | 2.3 | -30 | 112 | 126 | 4 | -12 | nt | nt | nt
COC(=O)CS(=O)(=O)c1ccsc1C(=O)Nc1ccc(F)cc1 | 1.5 | 0 | 96 | 100 | -10 | 9 | nt | nt | nt
NNC(=O)c1cccc(COc2ccc(Br)cc2)c1 | 1.9 | 32 | 31 | 71 | 105 | 79* | 71* | 33* | 31*
O=C(CSc1nnc(-c2ccncc2)o1)N1CCc2ccccc2C1 | 0.93 | -2 | 94 | 102 | 33 | 11 | nt | nt | nt
CCC(=O)N1CCN(c2ccc(NC(=O)c3cc4ccccc4o3)cc2Cl)CC1 | 0.35 | 8 | 61 | 92 | -14 | 49* | 34 | -3 | -14
COc1ccc(NS(=O)(=O)c2cccc(NC(=O)c3ccc(S(=O)(=O)N4CCCCCC4)cc3)c2)cc1 | 0.51 | 20 | 49 | 82 | -22 | 61* | 69* | 23* | 25*
CC(=O)Nc1ccc(S(=O)(=O)Nc2nc3ccc(C)cc3s2)cc1 | 1.1 | -5 | 96 | 104 | 5 | 8 | nt | nt | nt
CCc1nc(C)cn1S(=O)(=O)c1cc(C)c(OC)c(C)c1C | 0.89 | 21 | 57 | 81 | 20 | 54* | 45* | 10 | 17*
